Screens: PubChem, several laboratories
Shown are actives, neighbours in structure and some others; about 4.8% of the full set was active somewhere.
CSC inhib: cancer stem cell viability inhibitors, primary screen, luminescence; cancer stem cell-like cells viability; inhibition, % at 7.5 µM; hit rate 1.1% among 300,000; AID 2717, 2010; in the data active means inhibition above about 75%; inconclusive means no clear call, values can overlap the other calls; tested in HMLE shEcad cells
WT yeast gro inh: growth inhibition of WT strain, primary screen, mitochondrial fusion inhibitor project, WT and mutant strains, chemical genetic. hit rate 2.1% among 190,000. inhibition, % at 10 µM. mitochondrial fusion phenotypic screen. AID 1362, 2008; in the data active means inhibition above about 58%; tested in S. cerevisiae
SUMO Mot1 rescue: yeast Mot1-301 growth rescue at high temperature, primary screen, SUMOylation pathway inhibitor project, S. cerevisiae, ATP luminescence, 38.5C; S. cerevisiae Mot1-301 growth rescue; percent above DMSO median, 100 means doubled; growth rescue, % at 18.8 µM; hit rate 1% among 320,000;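 active means every valid replicate shows activation above 250% relative to neutral control wells; inactive means the rest, any valid replicate at or below 250%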;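 further: OY570 slx delta 5 strain wells were the positive control but not used for scaling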
Beta cell apopt: inhibitors of cytokine-induced beta cell apoptosis, primary screen, luminescence | hit rate 0.8% among 300,000 | INS-1E cytokine-induced death, ATP luminescence, 48 h; percent of positive-control rescue, neutral wells zero | protection from apoptosis, % (concentration not given with the values);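 active means Every replicate reaches about 75%, or at least half do and their mean reaches it too, limit read from the data; inconclusive means At least half of replicates reach the limit but their mean does not; inactive means Under half of replicates reach the limit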;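 further: 0% = cytokine-treated negative control wells and 100% = positive control rescue; higher means more ATP so stronger rescue from cytokine killing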
T cruzi inh: inhibitors of intracellular T. cruzi growth, primary screen, luminescence, NIH3T3 host cells. T. cruzi beta-gal in NIH3T3, 90 h. inhibition, % (concentration not given with the values). hit rate 1.4% among 300,000. AID 1885, 2009;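 active means mean inhibition across valid replicates above about 55%, limit read from the data; inconclusive means mean below that limit but half or more replicates reach it; inactive means mean below it, under half of replicates reach it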;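 further: signal also drops with host cell toxicity which is not excluded here; 0% = plate median of DMSO wells and 100% = zero luminescence signal; higher percent means less beta-gal luminescence so fewer parasites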
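System: mouse NIH/3T3 fibroblasts infected with β-gal-expressing T. cruzi Tulahuen C4 / Input: NIH/3T3 cells, 5,000 per well / Buffer or medium: Low-serum DMEM with 2% FBS / Probe or stimulus: 5000 reporter trypomastigotes per well / Schedule: ≥90 h infection period, 3 h prior cell attachment / Measured by: GalScreen luminescence, 60 min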
Efflux pump inh: inhibitors of Candida efflux pumps in yeast, primary screen, S. cerevisiae, Nile Red, multiplex | S. cerevisiae Candida pump triplex | inhibition, % at 10 µM | hit rate 0.44% among 330,000;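 active means plate passing quality check with inhibition over a set limit, or well fluorescence over plate mean plus 4 SD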;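 further: Nile Red retained in pooled yeast measured as flow cytometry median fluorescence; 0% = buffer negative control and 100% = Enniatin B positive control; higher means more Nile Red kept so more efflux inhibition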
The depositor's hits bear a star; ? = inconclusive; . = not tested or not shown.

SMILES	CSC inhib	WT yeast gro inh	SUMO Mot1 rescue	Beta cell apopt	T cruzi inh	Efflux pump inh
O=C(NC12CC3CC(CC(C3)C1)C2)c1ccc([N+](=O)[O-])o1	79.5*	.	-15.4	-29.3	38.1	0.1
Oc1[nH]c2ccccc2c1N=Nc1ccc(C(F)(F)F)cn1	12.1	10.1	-9.0	12.2	-2.4	-0.1
COc1ccc([N+](=O)[O-])cc1NS(=O)(=O)c1ccccc1	-2.7	-26.0	-6.4	-2.8	-13.7	0.0
Cn1c(SCC(=O)NCC2CCCO2)ncc(C(=O)Nc2ccccc2)c1=O (stereo not given)	-11.4	.	418.1*	.	-4.8	0.1
Cc1nnsc1C(=O)N/N=C/c1ccccc1	-20.1	-7.8	113.5	6.7	-12.7	0.1
O=C(Cc1ccc([N+](=O)[O-])cc1)Nc1cc(C(F)(F)F)cc(C(F)(F)F)c1	13.5	.	3.1	13.2	70.4*	-0.2
CC(C)(C)[C@H](N)C(=O)N[C@H]1CCC2C3CC=C4C[C@@H](O)CC[C@]4(C)C3CC[C@@]21C (stereo not given in full)	103.9*	.	-2.2	51.8	.	-0.2
CN(CC(=O)NCc1ccncc1)S(=O)(=O)c1ccc(Cl)cc1	2.7	-10.3	-1.9	-5.2	-2.5	0.1
CCOc1ccccc1NC(=O)c1c(NC(=O)CCC(=O)O)sc2c1CCCCC2	.	-0.8	.	.	.	.
NCC(c1ccc(Cl)cc1Cl)c1c[nH]c2ccccc12 (stereo not given)	94.8*	.	-11.3	37.6	-6.0	0.1
Cc1nc(Sc2ccc(Br)cc2)c(C#N)c(C)c1[N+](=O)[O-]	83.5*	.	7.2	0.5	42.3	-0.1
COc1ccc(CC(C)N2CCN(Cc3ccccc3)CC2)c(OC)c1 (stereo not given)	41.0	6.5	22.1	1.0	60.7*	-0.1
N#C/C(=C\c1ccc(N2CCOCC2)o1)C(=O)NCC1CCCO1 (stereo not given)	-5.6	-4.4	-3.3	-4.0	1.0	-0.1
N#C/C(=C/c1ccc(O)c(O)c1)c1nc2ccccc2[nH]1	39.6	.	-2.8	5.3	-14.1	2.0*
CCOc1ccccc1CNC(=O)c1ccc2nc(N3CCOCC3)sc2c1	7.4	.	-7.4	4.9	10.5	0.0
CC12CN3CC(C)(CN(C1)C3c1ccc([N+](=O)[O-])o1)C2=O (stereo not given)	-16.5	-5.4	0.5	-3.2	79.7*	-0.1
COc1ccc(-c2cn(-c3ccc(Cl)cc3)c3[n+]2CCCCC3)cc1	17.4	.	9.5	99.7*	57.6*	0.1
Cn1cc(CN2CCCC(CNC(=O)c3ccc4c(c3)OCO4)C2)c2ccccc21 (stereo not given)	-7.7	1.2	10.9	.	66.5*	-0.1
Cc1ccnc(SCC(=O)Nc2sc3c(c2C#N)CCCC3)n1	15.5	15.4	18.6	106.3*	13.0	0.1
COc1ccc2c(c1)C(=O)N1[C@H]3c4cc(OC)ccc4OC[C@@H]3[C@H](c3ccccc3)[C@]1(C)C(=O)N2	0.4	.	149.5	9.5	.	.
COC(=O)c1cc(=O)n(CCc2ccc(OC)c(OC)c2)c(=Nc2ccc(F)c(Cl)c2)s1	109.5*	11.9	-4.2	11.1	47.7	-0.1
CCN1CCN(C(=O)c2ccc3c(c2)c(C)c(C)n3Cc2ccccc2)CC1	53.5	-11.2	15.9	-13.0	2.9	0.1
O=C(Nc1ccc(N2CCCCC2)cc1)c1ccccn1	-3.9	60.6*	-60.2	47.5	18.3	0.3
Cc1ccccc1CN(C)CCc1ccccn1	-7.7	-9.1	.	-2.0	-6.6	0.3
CCCCc1ccc(S(=O)(=O)Nc2nnc(C)s2)cc1	1.6	.	-1.0	3.7	-6.9	0.2
SMILES	CSC inhib	WT yeast gro inh	SUMO Mot1 rescue	Beta cell apopt	T cruzi inh	Efflux pump inh
O=C(CSCc1ccc(Br)cc1)Nc1ccc(S(=O)(=O)N2CCOCC2)cc1	-14.6	6.5	-8.9	-3.3	10.3	-0.2
COC(=O)[C@H]1C[C@H](C(=O)O)[C@@H](C)C1(C)C	26.5	.	6.4	-1.0	.	0.3
O=C(c1ccccc1F)N1CCN(c2ccc([N+](=O)[O-])c(NCc3cccnc3)c2)CC1	12.7	.	1.9	15.1	-2.1	-0.2
O=C(N/N=C/c1cc(Br)c(O)c(Br)c1O)c1ccc2c(c1)OCCO2	50.2	.	2.1	91.1*	-0.2	-0.1
CC(C)(C)c1ccc(C(=O)Nc2ccc(N3CCOCC3)cc2)cc1	79.4*	-2.0	16.9	7.2	11.7	0.0
Cc1ccc(NC(=O)CSc2nnc(-c3cccs3)o2)cc1S(=O)(=O)N1CCCCC1	-32.0	-7.7	21.9	-0.2	-1.9	0.0
Cc1nc(SCc2ccc(OCCC(C)C)cc2)n[nH]1	.	73.2	-11.4	-14.8	18.0	0.0
COC(=O)c1cccc(OCC(O)Cn2ccnc2)c1 (stereo not given)	3.0	5.3	-12.8	-3.1	-4.4	-0.2
CSCCC(NC(=O)c1ccco1)C(=O)NC1CCC(C)CC1 (stereo not given)	-8.1	.	1.9	2.0	.	0.5
Cc1cc(Br)c(Cl)cc1NC(=O)CN1C(=O)C2C3CC(c4ccccc4)C(C3)C2C1=O (stereo not given)	79.7*	69.6*	-6.5	1.5	55.7*	-0.3
Cc1[nH]c2ccccc2c1N=Nc1ccccc1F	58.3	72.2*	29.6	3.4	-12.4	0.3
O=[N+]([O-])c1cc(S(=O)(=O)N2CCCCCC2)ccc1F	101.7*	47.7	577.2*	-5.6	.	0.0
COc1cccc(NC(=O)c2ccc(OC(F)(F)F)cc2)c1	15.9	.	11.7	-4.8	-22.2	.
C/C(N)=C(/C#N)C(=O)CSc1cc(C)c2ccccc2n1	-5.9	-5.7	-22.9	1.1	-12.8	-0.1
CCOc1ccc2nc(N(CCN(CC)CC)C(=O)c3ccc([N+](=O)[O-])cc3)sc2c1	17.3	-5.8	2.3	-11.4	54.9*	0.2
O=C(Nc1cccc(S(=O)(=O)Nc2ccc(Cl)cc2)c1)c1cc2c(s1)CCCC2	117.4*	38.2	2.5	11.8	64.8*	0.2
Cc1ccc(NC(=O)C(=O)NCCCN2CCCC2=O)c(C)c1	-5.8	.	38.6	-5.9	-1.5	0.1
COc1cccc(O)c1CN1CCC(C(=O)Nc2ccc(-c3cccc(C)c3)cc2)CC1	101.1*	.	-0.8	.	53.8	0.2
O=C(CN1CCOCC1)NN=C1CCCCCCCCCCC1	-10.7	-5.6	-15.9	-7.8	-27.2	0.1
O=C(C[n+]1ccc(CCSc2ccc(F)cc2)cc1)c1ccccc1	-5.6	7.2	-43.2	-5.8	-3.1	0.0
O=C(Nc1nc(-c2ccccc2)cs1)c1ccc(Br)o1	20.3	63.2*	45.0	2.4	14.4	0.0
CCOc1cc(Cl)c(S(=O)(=O)NCCCn2ccnc2)cc1Cl	18.0	.	356.0*	30.0	-18.7	-0.1
Cc1cccc(NC(=O)c2cccc(S(=O)(=O)N(C)c3ccccc3)c2)n1	.	.	.	.	.	0.0
